A short description of series [1]: t1/2 (pH 3). It is filed as ADME.
A short description of series [2]: Half life at pH 7.4. Particulars: buffer. Format: ADME.
Series [3] has as its target Potassium-transporting ATPase (Oryctolagus cuniculus). As to the kind of experiment: In vitro evaluation for the inhibition of H+/K+ ATPase at pH < 3 in the gastric glands of isolated rabbit stomach.
A short description of series [4]: t1/2 (pH 5). Format: ADME.
Series [5] has as its target Sodium/potassium-transporting ATPase. As to the kind of experiment: In vitro evaluation for its ability to inhibit the Na+/K+ ATPase at pH 7.4. It is filed as protein-complex assay, Canis lupus familiaris. The method in brief: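 Dog kidney (Na+,K+)-ATPase (20 μg) incubated in 50 mmol/L HEPES pH 7.4 containing (mmol/L) 140 NaCl, 10 KCl, 3 ATP-Mg and 0.5 EDTA, with inhibitor at 0–300 μmol/L.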

Series [6] can be described thus: pKa value (imidazole). It is filed as physicochemical. The method in brief:
(§1)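 Measured spectrophotometrically at ambient temperature (25 °C).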

Series [7] can be described thus: pKa value (pyridine). It is filed as physicochemical. The method in brief:
as §1

Series [8] can be described thus: Half life at pH 7.4; Insoluble to measure. Format: ADME. The conditions noted are these: buffer.
Series [9] can be described thus: Half life at pH 3; Insoluble to measure. It is filed as ADME. Particulars: buffer.
The nature of series [10]: Half life at pH 5; Insoluble to measure. It is filed as ADME. The conditions noted are these: buffer.

Bounds are passed on as bounds.

By half-life is commonly meant the time needed for the level to fall by half in the phase considered. As a reminder, the IC50 is the concentration that gives 50% inhibition. A high value points to weaker potency in that assay. Regarding `COc1ccnc(C[S+]([O-])c2nc3cc(OC(F)F)ccc3[nH]2)c1` (stereo unspecified), the half-life in series [1] is 10 min; in series [2], 2.12 days; in series [4], 48 min. Further, the IC50 in [3] was 1580 nM. In [5], the “-Log IC50” value is reported as 4.3.
`COc1cnc(C[S+]([O-])c2nc3cc(OC(F)(F)C(F)F)ccc3[nH]2)c(C)c1OC` (stereo unspecified): the half-life in series [1] was 20 min; in series [2], 1.79 days; in series [4] it was 408 min. Besides, the half-maximal inhibitory concentration (IC50) in [3] is 7940 nM. For the same molecule, in series [5], the “-Log IC50” value was found to be 4.2.
For `COc1cnc(C[S+]([O-])c2nc3cc(OC(F)(F)C(F)F)ccc3[nH]2)cc1OC` (stereo unspecified), the figures for the half-life in series [1], in [2] and in series [4] were 19 min, 5.83 days and 174 min, respectively. 20000 nM corresponded to half-maximal inhibition in series [3] (IC50). In addition, the “-Log IC50” value in series [5] is given as below 3.
Usually pKa stands for the negative logarithm of the acid dissociation constant. A high value points to a weaker acid or stronger base. Take `COc1cc(C[S+]([O-])c2nc3cc(OC(F)(F)C(F)F)ccc3[nH]2)ncc1C` (stereo unspecified): the half-life was 6 min in series [1], 0.75 days in series [2] and 12 min in [4]. Moreover, the values for the pKa in series [6] and in series [7] were 8 and 4.95, respectively. For the same molecule, in series [3], the IC50 is 1260 nM. In addition, the “-Log IC50” value in series [5] was determined as 5.5.
On to `COc1ccnc(C[S+]([O-])c2nc3cc(OCC(F)(F)F)ccc3[nH]2)c1OC` (stereo unspecified), for which the half-life was 11 min in series [1], above 8.33 days in series [2] and 456 min in series [4]. The pKa in [6] was determined as 8.52; in series [7], 3.9. Also, the IC50 in series [3] is 1000 nM. Further, the “-Log IC50” value in series [5] worked out at 3.5.
With `COc1ccnc(C[S+]([O-])c2nc3cc(F)c(OC(F)F)cc3[nH]2)c1C` (stereo unspecified), the figures for the half-life in [1], in series [2] and in series [4] were 8 min, 0.167 days and 30 min, respectively. The IC50 in series [3] was 3160 nM. The “-Log IC50” value in series [5] is 4.7.
Turning to `COc1ccnc(C[S+]([O-])c2nc3cc(OC(F)(F)C(F)F)ccc3[nH]2)c1` (stereo unspecified), the half-life is 10 min in series [1], 2.62 days in [2] and 48 min in series [4]. The figures for the pKa in series [6] and in [7] were 7.91 and 4.25, respectively. In addition, in series [3], the 50% inhibitory concentration (IC50) was 1260 nM. In addition, the “-Log IC50” value in series [5] came to 4.4.
For the molecule `COc1cc2[nH]c([S+]([O-])Cc3nccc(OC)c3C)nc2cc1OC(F)F` (stereo unspecified), the results for the half-life in [1], in [2] and in series [4] were 6 min, 0.458 days and 12 min, respectively. In addition, the results for the pKa in [6] and in series [7] were 8.31 and 4.96, respectively. Also, in series [3], the midpoint of inhibition, the IC50, lay at 1580 nM. In addition, the “-Log IC50” value in series [5] was 5.
As to `COc1cnc(C[S+]([O-])c2nc3cc(OC(F)F)ccc3[nH]2)c(C)c1OC` (stereo unspecified), the half-life in series [1] is 12 min; in series [2], 2.5 days; in series [4] it was 222 min. The figures for the pKa in series [6] and in series [7] were 8.35 and 3.73, respectively. In [3], the midpoint of inhibition, the IC50, lay at 2510 nM. The “-Log IC50” value in series [5] turned out to be 4.6.
Consider `COc1ccnc(C[S+]([O-])c2nc3cc(OC(F)F)ccc3[nH]2)c1C` (stereo unspecified), for which the half-life in series [1] is 5 min; in series [2], 0.125 days; in [4], 10.2 min. The molecule further had a concentration for half-maximal inhibition (IC50) in series [3] of 631 nM. Further, the “-Log IC50” value in series [5] is on record as 5.2.
Turning to `COc1ccnc(C[S+]([O-])c2nc3cc4c(cc3[nH]2)OC(F)(F)O4)c1C` (stereo unspecified), the half-life in series [1] was 10 min; in series [4], 30 min. Also, the pKa came to 7.93 in series [6] and 4.73 in series [7]. Besides, in [8], the T1/2 result is “Insoluble to measure”. The molecule also showed an IC50 in series [3] of 1000 nM. Besides, the “-Log IC50” value in series [5] worked out at 4.6.
In the case of `COc1ccnc(C[S+]([O-])c2nc3cc(OC(F)(F)C(F)F)ccc3[nH]2)c1C` (stereo unspecified), the results for the half-life in [1] and in series [4] were 5 min and 18 min, respectively. For the same molecule, the T1/2 entry in series [8] is listed as “Insoluble to measure”. In series [3], this molecule gave an IC50 of 398 nM. The “-Log IC50” value in [5] came to 5.5.
As for `COc1ccnc(C[S+]([O-])c2nc3cc(OC(F)(F)C(F)F)ccc3[nH]2)c1OC` (stereo unspecified), the half-life is 18 min in series [1], 6.67 days in [2] and 216 min in [4]. The pKa came to 8.08 in series [6] and 3.86 in series [7]. In addition, the IC50 in series [3] was 5010 nM. Besides, the “-Log IC50” value in [5] is 3.8.
As to `COc1cnc(C[S+]([O-])c2nc3cc4c(cc3[nH]2)OC(F)(F)O4)c(C)c1OC` (stereo unspecified), the T1/2 entry in series [9], in series [8] and in [10] was “Insoluble to measure” each time. The same molecule gave an IC50 in series [3] of 15800 nM. Further, in [5], the “-Log IC50” value is listed as below 3.
Consider `COc1cc2[nH]c([S+]([O-])Cc3nccc(OC)c3OC)nc2cc1OC(F)F` (stereo unspecified), for which the half-life in series [1] is 15 min; in series [2] it was 33.3 days; in series [4] it was 126 min. In addition, half-maximal inhibition in [3] (IC50) was put at 3980 nM. The “-Log IC50” value in [5] is recorded as 3.6.
`COc1cnc(C[S+]([O-])c2nc3cc4c(cc3[nH]2)OC(F)(F)O4)cc1OC` (stereo unspecified): the T1/2 entry in series [9], in series [8] and in series [10] was “Insoluble to measure” throughout. The half-maximal inhibitory concentration (IC50) in series [3] was 63100 nM. In [5], the “-Log IC50” value is recorded as below 3.
With `COc1cnc(C[S+]([O-])c2nc3cc(OC(F)F)ccc3[nH]2)cc1OC` (stereo unspecified), the half-life in [1] is 17 min; in [2], above 8.33 days; in series [4], 126 min. Also, the results for the pKa in series [6] and in [7] were 8.03 and 3.75, respectively. This molecule also had an IC50 in series [3] of 31600 nM. Further, the “-Log IC50” value in series [5] is reported as below 3.5.
Turning to `COc1ccnc(C[S+]([O-])c2nc3cc4c(cc3[nH]2)OC(F)(F)O4)c1OC` (stereo unspecified), the half-life was 38 min in series [1], above 8.33 days in series [2] and 360 min in series [4]. Further, the pKa in series [6] was determined as 7.97; in [7] it was 3.84. Also, half-maximal inhibition in [3] (IC50) was put at 2510 nM. In addition, the “-Log IC50” value in series [5] worked out at 3.6.
For `COc1ccnc(C[S+]([O-])c2nc3cc(F)c(OC(F)F)cc3[nH]2)c1OC` (stereo unspecified), the half-life in [1] is 26 min; in series [2], 6.25 days; in [4], 498 min. In addition, the pKa was 7.76 in series [6] and 3.76 in series [7]. Inhibition in series [3] was half-maximal at 7940 nM (IC50). Besides, the “-Log IC50” value in [5] amounted to 3.4.
On to `COc1ccnc(C[S+]([O-])c2nc3cc(OCC(F)(F)F)ccc3[nH]2)c1C` (stereo unspecified), for which the half-life in [1] was 5 min; in series [2], 0.208 days; in series [4], 9 min. The pKa in series [6] was 8.51; in series [7], 4.97. The IC50 in [3] was 794 nM. Also, in series [5], the “-Log IC50” value was 5.4.
Consider `COc1c(C)cnc(C[S+]([O-])c2nc3cc(OC(F)F)ccc3[nH]2)c1C` (stereo unspecified), for which the half-life was 12 min in series [1], 0.625 days in series [2] and 114 min in series [4]. The figures for the pKa in series [6] and in [7] were 8.23 and 4.16, respectively. The same molecule gave a half-maximal inhibitory concentration (IC50) in series [3] of 501 nM. Also, the “-Log IC50” value in series [5] is reported as 4.4.
As for `COc1ccnc(C[S+]([O-])c2nc3cc4c(cc3[nH]2)OC(F)(F)O4)c1` (stereo unspecified), the half-life is 20 min in series [1] and 84 min in series [4]. Besides, the results for the pKa in series [6] and in [7] were 7.92 and 4.29, respectively. In addition, the T1/2 entry in series [8] was “Insoluble to measure”. Further, in series [3], the midpoint of inhibition, the IC50, lay at 2510 nM. In series [5], the -Log IC50 is below 3.5.
With `COc1cnc(C[S+]([O-])c2nc3cc(OCC(F)(F)F)ccc3[nH]2)c(C)c1OC` (stereo unspecified), the half-life in [1] is 10 min; in series [2] it was 5.42 days; in series [4] it was 198 min. For the same molecule, the pKa in [6] turned out to be 8.61; in [7], 3.72. In addition, the IC50 in series [3] is 2510 nM. The “-Log IC50” value in series [5] was determined as 4.3.
As for `Cc1c(OCC(F)(F)F)ccnc1C[S+]([O-])c1nc2ccccc2[nH]1` (stereo unspecified) [LANSOPRAZOLE], the half-life in series [1] was 4 min; in series [2] it was 1.67 days; in series [4], 66 min. The pKa came to 8.78 in [6] and 4.01 in series [7]. Besides, the “-Log IC50” value in series [5] worked out at 4.4.
Take `COc1ccc2[nH]c([S+]([O-])Cc3ncc(C)c(OC)c3C)nc2c1` (stereo unspecified) [OMEPRAZOLE]: the half-life in series [1] is 4 min; in series [2], 3.33 days; in series [4], 60 min. Further, the values for the pKa in [6] and in [7] were 8.98 and 4.13, respectively. The “-Log IC50” value in series [5] is 4.5.
For the molecule `COc1ccnc(C[S+]([O-])c2nc3cc(OC(F)F)ccc3[nH]2)c1OC` (stereo unspecified) [PANTOPRAZOLE], the half-life in series [1] was 9 min; in series [2], 5.42 days; in series [4] it was 180 min. Also, the pKa is 8.19 in series [6] and 3.92 in [7]. In [5], the “-Log IC50” value stood at 3.7.

These data come from ChEMBL document CHEMBL1125404 (J Med Chem, 1992).
